# Source: PubChem BioAssay
# rCAG RNA binder = r(CAG) repeat RNA binding; TO-PRO-1 dye displacement fluorescence; inhibition, % at 3 µM; 370,000 tested, 1.3% active; AID 651821;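 active = inhibition above the plate cutoff, the mean of all test compounds on that plate plus 3 SD, cut at about 35% in these data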;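 note: 0% = DMSO alone and 100% = 100 µM mitoxantrone as full dye displacement; higher means more dye released from RNA so lower well fluorescence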
# LEDGF integ inh = blocks HIV-1 LEDGF/p75-dependent DNA integration; 370,000 tested, 0.64% active; TR-FRET IN-LEDGF/p75 DNA integration, Eu/Cy5; inhibition, % at 3.7 µM;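 active = inhibition above the screen-wide mean plus 3 SD, cut at about 13% in these data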;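 note: signal is the Cy5 over europium emission ratio at 671 and 618 nm; 0% = plate median of compound wells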
# DAGLB inh = diacylglycerol lipase beta (human) inhibition; HEK293T DAGLB membrane lysate, EnzChek fluorogenic substrate; 340,000 tested, 0.059% active; Q8NCG7; AID 504411; inhibition, % at 5.17 µM; in the data active = inhibition above about 34%;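 note: 0% = enzyme with vehicle and 100% = wells lacking enzyme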
# HTRA1 inhibitor = blocks human HTRA1 serine peptidase; Q92743; recombinant HTRA1, FP-rhodamine activity-based probe, fluorescence polarization; inhibition, % at 5.96 µM; 340,000 tested, 0.5% active; in the data active = inhibition above about 36%;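 note: 0% = enzyme with DMSO and 100% = wells lacking enzyme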
# mABHD4 FP = inhibits mouse alpha/beta hydrolase domain 4. inhibition, % at 8.92 µM. 370,000 tested, 0.54% active. AID 720543. purified mABHD4, FP-Rh probe fluorescence polarization;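 active = inhibition exceeding the mean over every tested compound plus 3 SD, cut at about 30% in these data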;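 note: 0% = plate median of compound wells and 100% = S159A mutant with DMSO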
#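 system = mouse ABHD4 enzyme, wild type | medium = HEPES pH 7.0, NaCl, Pluronic buffer | also added = FP-Rh probe | incubation = Enzyme–compound pre-incubation 45 min, then probe 60 min, both 25 °C | technique = fluorescence polarization, excitation 525 nm, emission 598 nm, BODIPY TMR filters | controls = S159A mutant high control, sample median low control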
# PRMT1 FP inh = PRMT1 (human) inhibition, primary screen. 370,000 tested, 1.3% active. recombinant PRMT1, activity-based probe fluorescence polarization. AID 652257. inhibition, % at 2.79 µM;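 active = inhibition above about 21% made by adding two undisclosed values, limit read from the data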
# Target sequence (Q99873 whole entry, looked up): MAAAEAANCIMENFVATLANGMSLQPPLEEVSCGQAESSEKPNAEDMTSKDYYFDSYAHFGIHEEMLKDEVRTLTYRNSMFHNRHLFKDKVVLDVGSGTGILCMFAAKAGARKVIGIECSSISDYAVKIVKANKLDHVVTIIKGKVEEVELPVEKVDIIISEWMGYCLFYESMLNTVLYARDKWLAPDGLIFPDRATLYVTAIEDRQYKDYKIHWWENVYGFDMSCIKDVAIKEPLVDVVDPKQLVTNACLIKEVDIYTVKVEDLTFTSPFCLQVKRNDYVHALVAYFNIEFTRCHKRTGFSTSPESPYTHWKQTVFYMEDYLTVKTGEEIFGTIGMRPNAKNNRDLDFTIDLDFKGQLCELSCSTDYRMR
# PRMT1 inh conf = confirmation of human PRMT1 inhibitors; shares compounds with PRMT1 FP inh; recombinant His-PRMT1, activity-based probe fluorescence polarization; inhibition, % at 2.79 µM; 3,300 tested, 42% active;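 active = mean inhibition across replicates above the hit cutoff derived for the earlier primary screen, cut at about 22% in these data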
# An asterisk follows results filed as active; . = not tested or not shown. Shown are actives, neighbours in structure and some others; about 3.2% of the full set was active somewhere.
SMILES,rCAG RNA binder,LEDGF integ inh,DAGLB inh,HTRA1 inhibitor,mABHD4 FP,PRMT1 FP inh,PRMT1 inh conf
O=S(=O)(NCCO)c1ccc2c(c1)Cc1cc(S(=O)(=O)NCCO)ccc1-2,1,1,0,3,7,-2,.
O=C(c1ccccc1)N1C(=O)C(c2ccccc2)Oc2ccccc21 (configuration not stated),-5,-5,-6,-7,-5,-2,.
COc1ccc(C2CC(c3ccccc3)=NN2c2ccc(S(N)(=O)=O)cc2)cc1OC (configuration not stated),10,-4,2,-11,-16,-3,.
S=c1[nH]c(-c2ccccc2)cs1,0,-8,-1,-11,5,30*,6
COC(=O)c1ccccc1NC(=S)N(C)C,-3,0,1,1,2,-1,.
c1cc2c(cc1NC1CCCCCC1)OCO2,-2,3,-2,33,20,35*,32*
C=CCn1c(Oc2ccccc2F)nc2c1c(=O)n(C)c(=O)n2C,-6,1,-3,2,0,-2,.
CCOC(=O)c1c(-c2ccc(C)o2)csc1NC(=O)CN1CCN(CC)CC1,-3,4,-5,-10,2,79*,3
Nc1c(C(=O)Nc2ccccc2)sc2nc(N3CCOCC3)c3c(c12)CCCC3,13,1,1,-8,10,35*,20
O=C(COC(=O)c1ccco1)NCc1ccc2c(c1)OCO2,-2,-2,-3,4,4,4,.
O=C(O)c1cc(N/N=C/c2c(O)ccc3ccccc23)ccc1Cl,12,5,7,11,21,10,.
COc1ccccc1N(CC(=O)NCc1ccccc1)S(=O)(=O)c1cccs1,3,5,-2,4,2,-1,.
C=CCNC(=O)C(=O)NCC(c1ccc2c(c1)OCO2)N1CCN(c2ccc(F)cc2)CC1 (configuration not stated),-1,2,2,2,-5,-2,.
O=C1CN(CC(=O)Nc2cccc(Cl)c2Cl)c2ccccc2N1,12,-3,3,-16,-2,52*,76*
Nc1c(C(=O)Nc2ccc(Cl)cc2)sc2nc(N3CCOCC3)c3c(c12)CCCC3,14,-1,-4,-18,4,30*,46*
O=C(NCCc1ccccc1)c1cccc(S(=O)(=O)N2CCCCC2)c1,-7,2,0,2,1,3,.
CN(C)CCCn1c2c3ccccc3ccc2c2oc(=O)c3ccccc3c21,13,-1,1,-2,15,29*,1
N#Cc1ccc2sn(-c3ccccc3)c(=O)c2c1,2,-1,5,0,10,87*,98*
COC(=O)/C(=C\c1ccc([N+](=O)[O-])cc1)NC(=O)c1ccccc1,0,-1,1,-5,-5,0,.
CCCCCNC(=O)C(c1ccccc1F)n1c(=O)c(-c2ccco2)nc2ccccc21 (configuration not stated),40*,-1,.,.,-26,31*,25*
O=c1/c(=C\c2cc([N+](=O)[O-])cc([N+](=O)[O-])c2O)sc2nc3ccccc3n12,.,.,15,6,.,.,.
Nc1nc(-c2ccc(S(=O)(=O)N3CCCCC3)cc2)cs1,9,5,3,-17,0,3,.
CCC(C)(C)n1nnnc1C(C(C)C)N(Cc1ccco1)Cc1cc2cc3c(cc2[nH]c1=O)OCO3 (configuration not stated),-1,10,-2,0,0,41*,5
Cc1cc(S(=O)(=O)n2[nH]c(=O)c(CCO)c2C)c(Cl)cc1Cl,-5,-11,-4,-6,-8,1,.
Brc1cc2c(cc1CN1CCc3ccccc3C1)OCO2,-6,0,-13,-7,-2,-2,.
SMILES,rCAG RNA binder,LEDGF integ inh,DAGLB inh,HTRA1 inhibitor,mABHD4 FP,PRMT1 FP inh,PRMT1 inh conf
CC1Sc2ccc(C(=O)NCc3ccccn3)cc2NC1=O (configuration not stated),2,2,-1,3,-11,34*,8
Cc1ccc(-c2cc(C(=O)Nc3ccccc3C(N)=O)c3ccccc3n2)o1,22,1,.,.,-13,65*,28*
CCOC(=O)CNC(=O)CSc1nc(-c2ccc(C)cc2)ns1,-3,-3,-2,-9,-13,8,.
CCCNC(=O)Cn1sc2nc(C)cc(C)c2c1=O,-1,-6,1,3,8,93*,94*
O=C(Cc1ccc(O)cc1)NC1CCCCCC1,0,-2,1,-4,6,5,.
CCOc1ccc(C2=Nn3c(nnc3-c3ccccc3OC)SC2)cc1,-4,-2,-2,-24,-3,-4,.
Cc1cc(N2CCN(C(=O)OC(C)(C)C)C[C@H]2C)ccc1N1CC[C@@H](O)C1,0,6,.,.,24,61*,11
CC(=Nc1ccc(C)cc1C)c1sc2ccccc2c1O,-1,4,-10,-18,20,27*,16
COc1ccc(N2C(=O)CC(NCc3ccc(F)cc3)C2=O)cc1 (configuration not stated),3,-4,1,4,5,66*,2
O=C(C1CCN(C2CC(=O)N(c3ccc(Cl)cc3)C2=O)CC1)N1CCOCC1 (configuration not stated),-1,1,-1,5,0,27*,10
Cc1cc(C)c(S(=O)(=O)NCC23C=CC(O2)C2C(=O)N(c4ccccc4)C(=O)C23)c(C)c1 (configuration not stated),-4,3,-3,-6,5,54*,4
Cc1ccc(CN(Cc2cc3cc4c(cc3[nH]c2=O)OCCO4)Cc2nnnn2Cc2ccco2)cc1,32,17*,1,1,7,43*,13
CCCC(=O)N(c1ccc2oc(C)c(C(C)=O)c2c1)S(=O)(=O)c1ccc(C(=O)O)cc1,12,1,1,1,7,1,.
CCN1CCCC1CNC(=O)C1CCCN(S(=O)(=O)c2cccc3nsnc23)C1 (configuration not stated),13,1,-2,7,7,0,.
N/C(Cc1nc(-c2ccc(Cl)cc2)cs1)=N/O,-1,-3,3,-1,-7,-3,.
Cc1ccc(/C=C/C(=O)Nc2ccc([N+](=O)[O-])cc2)o1,28,4,-2,-17,0,42*,4
COC(=O)C(Cc1ccc(O)cc1)NC(=O)C(C)Oc1ccccc1 (configuration not stated),-4,-4,-1,4,0,-3,.
COC(=O)c1ccc2nc(-c3ccco3)c(Cc3ccc(C)cc3)n2c1,18,1,.,.,-2,34*,10
CC(=O)Nc1ccc2sn(-c3ccccc3)c(=O)c2c1,4,-4,-1,-5,3,77*,89*
Cn1c(=O)c(=O)n(C)c2cc(N3CCOCC3)c(NS(=O)(=O)c3ccc([N+](=O)[O-])cc3)cc21,6,-1,0,1,0,25*,15
CC(C)NC(=O)C1(C)CSCC(=O)N1Cc1cccs1 (configuration not stated),2,-1,.,.,1,2,.
CCCCc1cc2c(cn1)=C(OC(=O)c1cnc3ccccc3n1)C(C)(OC(=O)CC)C(=O)C=2 (configuration not stated),24,-3,.,.,-5,4,.
